# Tests used:
# Format in all cases: functional
# [1] = test system: Staphylococcus aureus; experiment: Antibacterial activity against methicillin-susceptible Staphylococcus aureus ATCC 29213 by microdilution method
# Procedure, shortened: (§1)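 Tigecycline MIC measured in triplicate by broth microdilution following CLSI guidelines. Isolates were stored at −80°C in skim milk and subcultured twice on blood agar before testing.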
# [2] = test system: Staphylococcus aureus; experiment: Antibacterial activity against community-acquired methicillin-resistant Staphylococcus aureus 147 by microdilution method; procedure, shortened: as §1
# [3] = test system: Staphylococcus aureus; experiment: Antibacterial activity against hospital-acquired methicillin-resistant Staphylococcus aureus 56 by microdilution method; procedure, shortened: as §1
# [4] = test system: Staphylococcus aureus; experiment: Antibacterial activity against community-acquired methicillin-resistant Staphylococcus aureus 156 by microdilution method; procedure, shortened: as §1
# [5] = test system: Staphylococcus aureus; experiment: Antibacterial activity against community-acquired methicillin-resistant Staphylococcus aureus 144 by microdilution method; procedure, shortened: as §1
# [6] = test system: Staphylococcus aureus; experiment: Antibacterial activity against hospital-acquired methicillin-resistant Staphylococcus aureus 152 by microdilution method; procedure, shortened: as §1
Compound,MIC [1] [µg/mL],MIC [2] [µg/mL],MIC [3] [µg/mL],MIC [4] [µg/mL],MIC [5] [µg/mL],MIC [6] [µg/mL]
CC[C@H]1OC(=O)[C@H](C)[C@@H](O[C@H]2C[C@@](C)(OC)[C@@H](O)[C@H](C)O2)[C@H](C)[C@@H](O[C@@H]2O[C@H](C)C[C@H](N(C)C)[C@H]2O)[C@](C)(O)C[C@@H](C)C(=O)[C@H](C)[C@@H](O)[C@]1(C)O [ERYTHROMYCIN],1,> 32,32,> 32,> 32,1
C[C@H]1COc2c(N3CCN(C)CC3)c(F)cc3c(=O)c(C(=O)O)cn1c23.C[C@H]1COc2c(N3CCN(C)CC3)c(F)cc3c(=O)c(C(=O)O)cn1c23.O [LEVOFLOXACIN],0.25,8,0.25,,0.5,0.25
CCC[C@@H]1C[C@@H](C(=O)N[C@@H]([C@H]2O[C@H](SC)[C@H](O)[C@@H](O)[C@H]2O)[C@H](C)Cl)N(C)C1 [CLINDAMYCIN],0.125,0.125,0.25,≤ 0.5,> 16,0.125
